Molecules are shown by their SMILES.

Experimental findings from ChEMBL document CHEMBL4145443, “Synthesis, β-hematin inhibition studies and antimalarial evaluation of new dehydroxy isoquine derivatives against Plasmodium berghei: A promising antimalarial agent” (Eur J Med Chem, 2018) are described below.

Data set [1] in a line: Hemolytic activity in human RBC after 45 mins by spectrophotometric method. The format is ADME, cell-based, Erythrocyte. Conditions: red blood cells (erythrocytes). The method, boiled down:
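Human RBCs from 50% Alsever's solution were spun at 800g for 10 min and washed three times in saline. Compounds (5-5000 µM) were incubated with a 2% final RBC suspension at 37°C for 45 min. Released haemoglobin was read at 550 nm, with water as the 100% lysis control and saline as the negative control. Result given as the concentration lysing half the RBCs.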

Data set [2] concerns Plasmodium berghei. In words: Antimalarial activity against Plasmodium berghei ANKA infected in Balb/c mouse assessed as parasitemia at 25 mg/kg, ip qd administered for 4 days starting from 2 hrs post infection by Giemsa staining based microscopic method (reference value: 65.2 +/- 2.58%). The format is functional.
The nature of data set [3]: Inhibition of acetate buffer-initiated beta-hematin polymerization measured after 48 hrs. A digest of the protocol:
(§1)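 Hemin chloride (4 mM in DMSO) was dispensed into plates with compound in DMSO (50-5 µM), in triplicate. Water or DMSO served as controls. Reaction was started with 0.2 M acetate buffer, pH 4.4, and run at 37 °C for 48 h. The pellet was centrifuged, washed twice with DMSO, dissolved in 0.2 N NaOH, diluted 1:2 in 0.1 N NaOH and read at 405 nm as % inhibition.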

Data set [4] concerns Plasmodium berghei. The experiment in a line: Antimalarial activity against Plasmodium berghei ANKA infected in Balb/c mouse assessed as mouse survival time at 25 mg/kg, ip qd administered for 4 days starting from 2 hrs post infection (reference value: 6.8 +/- 0.7day). The format is functional. The method, boiled down: (§2)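 Male Balb-C mice (18-22 g, n=6 per group) infected i.v. via caudal vein with 10^6 P. berghei-infected RBC. Treatment started 2 h post-infection, once daily i.p. for 4 days. Compounds dissolved in DMSO (0.1 M stock), diluted with 2% Saline-Tween 20. Saline-treated controls. Survival time recorded relative to saline group. Parasitemia by Giemsa-stained smears at day 4. Mean±SD.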

Data set [5] in a line: Inhibition of acetate buffer-initiated beta-hematin polymerization at 50 uM measured after 48 hrs relative to control. The method, boiled down: as §1
The nature of data set [6]: Cytotoxicity against mouse peritoneal macrophages assessed as growth inhibition after 48 hrs by MTT assay. The format is cell-based, Peritoneal macrophage. Conditions: read-out: LD50. A digest of the protocol:
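Murine peritoneal macrophages plated at 5 × 10^4 cells/well in DMEM with 5 mM L-glutamine, 10% FBS and antibiotics, then incubated overnight at 5% CO2. Compounds added at varied concentrations in duplicate wells, 48 h further incubation. Viability read by MTT reduction as % of untreated controls. LD50 taken by non-linear regression of % viability vs log concentration.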
Background: Tetrazolium assays rely on reduction of a dye to a coloured formazan, in cell work by metabolically active cells.

Data set [7] concerns Plasmodium berghei. In words: Antimalarial activity against Plasmodium berghei ANKA infected in Balb/c mouse assessed as parasitemia at 20 mg/kg, ip qd administered for 4 days starting from 2 hrs post infection by Giemsa staining based microscopic method (reference value: 65.2 +/- 2.58%). The format is functional.
Data set [8] deals with Plasmodium berghei. In words: Antimalarial activity against Plasmodium berghei ANKA infected in Balb/c mouse assessed as mouse survival time at 20 mg/kg, ip qd administered for 4 days starting from 2 hrs post infection (reference value: 6.8 +/- 0.7day). It counts as functional. A digest of the protocol: as §2

A word on the HC50: it is the concentration giving 50% haemolysis. A lower HC50 goes with stronger haemolysis. As usually defined, the IC50 is the concentration at which inhibition is half-maximal. Higher therefore signals lower potency. In general, inhibition refers to the drop in the measured response relative to a control, in per cent. The low end stands for little suppression, the high end for strong suppression. `CCN(CC)CCCC(C)Nc1ccnc2cc(Cl)ccc12` (stereo unspecified) [CHLOROQUINE]: the HC50 at 0.75 h in data set [1] was above 1.5 mM. Also, the Activity in the data set on Plasmodium berghei [2] is 0.6%. This compound also had an IC50 in data set [3] of 1.48 µM. Besides, in the data set with Plasmodium berghei [4], the Time was 29.4 days. The compound also had an inhibition in data set [5] of 98.6%.
In the case of `CC(C)(C)NCc1ccc(Nc2ccnc3cc(Cl)ccc23)cc1.Cl`, in data set [1], the HC50 at 0.75 h was determined as 1.49 mM. In data set [6], the CC50 at 48 h was 47.1 µM. The Activity in the data set with Plasmodium berghei [7] came to 4%. Also, in the data set on Plasmodium berghei [8], the Time stood at 25.8 days. The same compound registered an IC50 in data set [3] of 1.66 µM. In addition, the inhibition in data set [5] is 98.6%.
Regarding `CCN(CC)Cc1ccc(Nc2ccnc3cc(Cl)ccc23)cc1`, the HC50 at 0.75 h in data set [1] turned out to be 2.92 mM. Moreover, in data set [6], the CC50 at 48 h came out at 42.4 µM. Also, the Activity with Plasmodium berghei [7] turned out to be 3.8%. Also, the Time in the data set with Plasmodium berghei [8] worked out at 24.9 days. This compound gave an IC50 in data set [3] of 1.78 µM. This compound came in with an inhibition in data set [5] of 98.2%.
Consider `Clc1ccc2c(Nc3ccc(CN4CCOCC4)cc3)ccnc2c1`, for which the HC50 at 0.75 h in data set [1] was 0.591 mM. Also, the CC50 at 48 h in data set [6] is 36.2 µM. In addition, the IC50 in data set [3] was above 50 µM. Also, the inhibition in data set [5] amounted to 5.17%.
